Results from publication PMC10791108 (Journal of Enzyme Inhibition and Medicinal Chemistry, 2024).
Where two headings read alike, the source gives them in different places.

Experiments:
A549 [1] = conditions: read-out: IC50 cytotoxic activity A549; 72 h ref 51; cited from earlier work
MCF-7 [2] = conditions: read-out: IC50 cytotoxic activity MCF-7; 72 h ref 51; cited from earlier work
A549 [3] = assay: MTT drug sensitivity assay; assay type: cell-based; conditions: Homo sapiens, A549, 72 h, read-out: In vitro growth inhibitory activity (IC50 ± SD) A549
Outline: (§1)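 ATCC lines were grown at 37 °C, 5% CO2 with 10% FBS and 2 mM L-glutamine (A549, MCF-7: RPMI-1640; HCT-116, U-2 OS: McCoy's 5A; U-87 MG: MEM; HEK293: DMEM). Test compound 0–50 µM for 72 h, then MTT 0.4 mg/ml in PBS, 3 h, 37 °C. Formazan dissolved in DMSO, absorbance 540 nm. IC50 relative to 1% v/v DMSO-treated cells; three independent runs.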

HCT-116 [4] = assay: MTT drug sensitivity assay; assay type: cell-based; conditions: Homo sapiens, HCT-116, 72 h, read-out: In vitro growth inhibitory activity (IC50 ± SD) HCT-116
Outline: as §1

MCF-7 [5] = assay: MTT drug sensitivity assay; assay type: cell-based; conditions: Homo sapiens, MCF7, 72 h, read-out: In vitro growth inhibitory activity (IC50 ± SD) MCF-7
Outline: as §1

U-2 OS = assay: MTT drug sensitivity assay; assay type: cell-based; conditions: Homo sapiens, U2OS, 72 h, read-out: In vitro growth inhibitory activity (IC50 ± SD) U-2 OS
Outline: as §1

U-87 MG = assay: MTT drug sensitivity assay; assay type: cell-based; conditions: Homo sapiens, 72 h, read-out: In vitro growth inhibitory activity (IC50 ± SD) U-87 MG
Outline: as §1

HEK293 = assay: MTT drug sensitivity assay; assay type: cell-based; conditions: Homo sapiens, HEK293, 72 h, read-out: In vitro growth inhibitory activity (IC50 ± SD) HEK293
Outline: as §1

[6] = test system: all investigated cell lines, including HEK293; assay: MTT drug sensitivity assay, statement over all cell lines; assay type: cell-based; conditions: Homo sapiens, HEK293, 72 h, read-out: IC50 for all investigated cell lines
Outline: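 Cells were exposed to test compound at 0–50 µM for 72 h. Lines: A549 and MCF-7 (RPMI-1640), HCT-116 and U-2 OS (McCoy's 5A), U-87 MG (MEM), HEK293 (DMEM); all with 10% FBS, 37 °C, 5% CO2. MTT (0.4 mg/ml in PBS) for 3 h at 37 °C; formazan dissolved in DMSO; A540. ETP and m-AMSA as references; independent triplicate.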

Topo IIα [7] = target: T1, Topo IIα (Homo sapiens, UniProt P11388); assay: pBR322 DNA relaxation assay; assay type: biochemical; conditions: for Inhibition of Topo IIα-mediated pBR322 relaxation: gel
human Topo IIβ [8] = target: T2, human Topo IIβ (Homo sapiens, UniProt Q02880); assay: pBR322 DNA relaxation assay; assay type: biochemical; conditions: gel
Outline: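 Supercoiled pBR322 (250 ng) with test compound in reaction buffer. Started by adding diluted human Topo IIβ, incubated 30 min at 37 °C, quenched with loading buffer. Topoisomers separated on 1% agarose in 1× TBE (20 V, 18 h) and visualised by ethidium bromide staining. ETP and ICRF-187 were included as references.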

Topo IIα [9] = target: T1, Topo IIα; assay: kDNA decatenation assay; assay type: biochemical; conditions: gel
Outline: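 Commercial kit protocol: 250 ng kDNA with test compound in reaction buffer; started by adding diluted human Topo IIα; 30 min at 37 °C; stopped with loading buffer. Products resolved on 1% agarose in 1xTBE, 20 V for 18 h, EtBr-stained, destained in water, imaged. Catenated versus decatenated kDNA judged by migration.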

human Topo IIβ [10] = target: T2, human Topo IIβ; assay: kDNA decatenation assay; assay type: biochemical; conditions: gel
Outline: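 Decatenation: 250 ng kDNA was mixed with test compound in reaction buffer. The reaction was started with diluted human Topo IIβ and run for 30 min at 37 °C, then stopped with loading buffer. Products were resolved on a 1% agarose gel in 1× TBE at 20 V for 18 h and stained with ethidium bromide. ETP and ICRF-187 were references.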

Topo IIα [11] = target: T1, Topo IIα; assay: DNA cleavage assay; assay type: biochemical; conditions: for Stabilisation of Topo IIα/DNA cleavage complex (linear pBR322 plasmid): gel, ETP 100 µM
Outline: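 Reaction mix as for the human Topo IIα relaxation assay (plasmid DNA, test compound, reaction buffer), but with fivefold more enzyme. Reaction started by adding human Topo IIα, then 10 min at 37 °C. Products separated by agarose gel electrophoresis in 1× TBE containing EtBr (1 µg/ml), and linear plasmid scored on the gel.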

A549 [12] = assay: Clonogenic assay; assay type: cell-based, human; conditions: 24 h treatment, eight days culture, vs DMSO
Outline: (§2)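 A549 or HCT-116 cells were seeded at 400 cells/well and exposed to a range of test compound concentrations for 24 h. After washing, cells were grown for eight days, then fixed in methanol and stained with 0.5% crystal violet. Colonies were counted and viability calculated relative to control. Mean ± SD of three independent experiments.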

HCT-116 [13] = assay: Clonogenic assay; assay type: cell-based, human; conditions: 24 h treatment, eight days culture, vs DMSO
Outline: as §2

A549 [14] = assay: Annexin V-FITC/7-AAD apoptosis assay; assay type: cell-based, human; conditions: Annexin V/7-AAD
HCT-116 [15] = assay: Annexin V-FITC/7-AAD apoptosis assay; assay type: cell-based, human; conditions: for Necrosis activation HCT-116: statistically significant, **p < 0.001
A549 [16] = assay: Caspase-3/7 activation; assay type: cell-based, human; conditions: 24 h, equitoxic concentrations
HCT-116 [17] = assay: TUNEL DNA fragmentation analysis; assay type: cell-based, human; conditions: 24 and 48 h; more pronounced than on A549
A549 [18] = assay: BrdU incorporation assay; assay type: cell-based, human; conditions: equitoxic (IC50) concentration, 24 or 48 h
HCT-116 [19] = assay: BrdU incorporation assay; assay type: cell-based, human; conditions: equitoxic (IC50) concentration, 24 or 48 h
MCF-7 [20] = assay: Cell cycle analysis; assay type: cell-based, human; conditions: 48 h exposure, equitoxic concentration, p < 0.00001
HCT-116 [21] = assay: Cell cycle analysis; assay type: cell-based, human; conditions: equitoxic concentrations, 24 and 48 h
A549 [22] = conditions: reference, 50 µM added 15 min before end of incubation
HCT-116 [23] = conditions: reference, 50 µM added 15 min before end of incubation
[24] = concentration series up to highest concentration tested

T1 sequence (P11388 whole entry): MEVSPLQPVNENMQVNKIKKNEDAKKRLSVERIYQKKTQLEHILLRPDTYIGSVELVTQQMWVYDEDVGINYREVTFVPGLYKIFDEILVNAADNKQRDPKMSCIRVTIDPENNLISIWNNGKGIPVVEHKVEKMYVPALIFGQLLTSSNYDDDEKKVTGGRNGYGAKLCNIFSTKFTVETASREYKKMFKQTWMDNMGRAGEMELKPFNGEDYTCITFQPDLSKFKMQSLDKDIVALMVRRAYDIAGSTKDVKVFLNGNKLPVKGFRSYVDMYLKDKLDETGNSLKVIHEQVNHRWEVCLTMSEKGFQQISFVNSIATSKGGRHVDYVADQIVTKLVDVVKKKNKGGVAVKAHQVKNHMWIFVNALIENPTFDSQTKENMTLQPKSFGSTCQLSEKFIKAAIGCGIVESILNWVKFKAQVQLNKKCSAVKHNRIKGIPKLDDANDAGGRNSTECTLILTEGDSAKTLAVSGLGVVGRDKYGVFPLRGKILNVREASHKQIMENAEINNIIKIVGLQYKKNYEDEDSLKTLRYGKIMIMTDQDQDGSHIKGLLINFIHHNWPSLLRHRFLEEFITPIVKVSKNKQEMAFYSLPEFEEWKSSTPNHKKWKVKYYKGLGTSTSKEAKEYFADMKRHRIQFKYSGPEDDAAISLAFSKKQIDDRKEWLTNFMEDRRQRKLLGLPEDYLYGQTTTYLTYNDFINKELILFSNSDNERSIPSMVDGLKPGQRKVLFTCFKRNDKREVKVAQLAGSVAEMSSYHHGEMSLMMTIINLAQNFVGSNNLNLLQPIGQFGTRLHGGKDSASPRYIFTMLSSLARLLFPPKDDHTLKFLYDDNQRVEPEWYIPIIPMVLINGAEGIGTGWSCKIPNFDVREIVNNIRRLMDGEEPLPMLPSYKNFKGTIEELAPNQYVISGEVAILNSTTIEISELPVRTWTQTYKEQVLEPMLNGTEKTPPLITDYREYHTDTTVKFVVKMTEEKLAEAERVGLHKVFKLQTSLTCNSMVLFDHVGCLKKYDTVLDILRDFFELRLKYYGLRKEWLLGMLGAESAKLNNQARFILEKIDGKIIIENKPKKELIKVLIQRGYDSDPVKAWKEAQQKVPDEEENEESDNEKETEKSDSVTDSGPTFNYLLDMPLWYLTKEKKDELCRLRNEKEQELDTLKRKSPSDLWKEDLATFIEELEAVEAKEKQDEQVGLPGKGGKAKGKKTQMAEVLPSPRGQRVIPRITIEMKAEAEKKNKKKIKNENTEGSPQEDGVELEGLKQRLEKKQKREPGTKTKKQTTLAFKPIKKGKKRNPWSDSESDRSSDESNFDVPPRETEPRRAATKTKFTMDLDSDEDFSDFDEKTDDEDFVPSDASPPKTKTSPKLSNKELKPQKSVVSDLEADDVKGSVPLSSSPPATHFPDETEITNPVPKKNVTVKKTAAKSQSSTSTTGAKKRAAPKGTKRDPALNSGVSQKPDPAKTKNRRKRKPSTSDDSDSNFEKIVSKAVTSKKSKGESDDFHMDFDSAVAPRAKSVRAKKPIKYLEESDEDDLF
T2 sequence (Q02880 whole entry): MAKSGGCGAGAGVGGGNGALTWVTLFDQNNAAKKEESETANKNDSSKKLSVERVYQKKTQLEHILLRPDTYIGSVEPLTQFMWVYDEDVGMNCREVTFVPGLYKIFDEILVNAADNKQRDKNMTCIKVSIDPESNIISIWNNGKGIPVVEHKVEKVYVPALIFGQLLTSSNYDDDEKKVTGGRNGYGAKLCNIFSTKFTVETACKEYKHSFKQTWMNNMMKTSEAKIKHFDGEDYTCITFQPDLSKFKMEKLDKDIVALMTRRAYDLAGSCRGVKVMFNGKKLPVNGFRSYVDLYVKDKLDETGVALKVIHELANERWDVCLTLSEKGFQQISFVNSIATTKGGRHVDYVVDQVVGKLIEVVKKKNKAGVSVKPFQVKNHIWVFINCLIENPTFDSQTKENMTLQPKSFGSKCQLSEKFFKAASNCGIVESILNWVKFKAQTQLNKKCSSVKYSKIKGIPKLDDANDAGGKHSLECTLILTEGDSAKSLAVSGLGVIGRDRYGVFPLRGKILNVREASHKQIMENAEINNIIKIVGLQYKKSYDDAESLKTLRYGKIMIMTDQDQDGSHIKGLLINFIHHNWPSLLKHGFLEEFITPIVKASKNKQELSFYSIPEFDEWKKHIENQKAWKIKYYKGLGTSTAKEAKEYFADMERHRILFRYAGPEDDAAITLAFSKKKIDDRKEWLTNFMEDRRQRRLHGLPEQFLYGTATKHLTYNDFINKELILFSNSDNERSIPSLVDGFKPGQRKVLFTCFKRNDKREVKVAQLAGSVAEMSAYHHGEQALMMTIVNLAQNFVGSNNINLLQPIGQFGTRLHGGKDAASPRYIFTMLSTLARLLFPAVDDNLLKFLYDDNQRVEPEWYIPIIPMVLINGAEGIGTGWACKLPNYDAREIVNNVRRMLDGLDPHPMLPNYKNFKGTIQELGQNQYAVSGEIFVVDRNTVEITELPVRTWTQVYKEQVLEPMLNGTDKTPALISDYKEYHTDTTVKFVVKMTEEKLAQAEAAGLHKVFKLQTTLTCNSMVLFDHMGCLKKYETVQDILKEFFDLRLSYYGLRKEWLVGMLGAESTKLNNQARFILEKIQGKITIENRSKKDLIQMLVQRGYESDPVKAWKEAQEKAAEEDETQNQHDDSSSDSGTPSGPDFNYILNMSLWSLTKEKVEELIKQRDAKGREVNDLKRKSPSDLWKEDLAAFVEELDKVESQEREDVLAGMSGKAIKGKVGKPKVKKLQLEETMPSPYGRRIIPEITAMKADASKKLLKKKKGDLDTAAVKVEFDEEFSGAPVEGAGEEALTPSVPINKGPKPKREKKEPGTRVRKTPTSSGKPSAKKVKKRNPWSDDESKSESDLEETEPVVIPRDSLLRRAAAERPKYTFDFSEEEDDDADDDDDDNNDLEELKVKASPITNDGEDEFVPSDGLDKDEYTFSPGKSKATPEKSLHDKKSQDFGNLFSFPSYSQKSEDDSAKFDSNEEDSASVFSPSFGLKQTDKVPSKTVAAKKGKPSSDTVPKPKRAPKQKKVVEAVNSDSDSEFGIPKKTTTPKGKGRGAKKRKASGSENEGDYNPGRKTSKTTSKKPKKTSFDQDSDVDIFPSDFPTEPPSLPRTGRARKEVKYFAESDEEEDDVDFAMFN

O=C1NC(=S)NC(=O)C1C(=O)Nc1ccccc1 [merbarone]
IC50 (A549 [1]): 40 ± 2.7 µM
IC50 (MCF-7 [2]): 83.9 ± 3 µM

c1coc(-c2ccc3c(c2)[nH]c2cc(-c4ccco4)ccc23)c1 [Compound 27a, 2,7-Di(2-furyl)-9H-carbazole]
IC50 (A549 [3]): 260 ± 120 nM
IC50 (HCT-116 [4]): 220 ± 40 nM
IC50 (MCF-7 [5]): 790 ± 210 nM
IC50 (U-2 OS): 370 ± 50 nM
IC50 (U-87 MG): 450 ± 150 nM
IC50 (HEK293): 190 ± 70 nM
IC50 [6]: < 1000 nM
Inhibition of Topo IIα-mediated pBR322 relaxation (Topo IIα [7]; highest tested concentrations): moderately affected
Inhibition of Topo IIβ-mediated pBR322 relaxation (human Topo IIβ [8]; highest tested concentrations): moderately affected
Inhibition of Topo IIα-mediated kDNA decatenation (Topo IIα [9]; [24]): either completely inhibited decatenation only at the highest concentration tested, or partially inhibited the decatenation of higher-order catenates
Inhibition of Topo IIβ-mediated kDNA decatenation (human Topo IIβ [10]; 100 µM): completely inhibited decatenation
Stabilisation of Topo IIα/DNA cleavage complex (linear pBR322 plasmid) (Topo IIα [11]): do not stabilise the covalent cleavage complex
Colony-forming ability A549 (A549 [12]): reduced the colony number
Colony-forming ability HCT-116 (HCT-116 [13]): reduced the colony number
Increase in fraction of apoptotic cells compared to control A549 (A549 [14]): eightfold increase
Increase in fraction of apoptotic cells compared to control HCT-116 (HCT-116 [15]; Annexin V/7-AAD): eightfold increase
Necrosis activation HCT-116 (HCT-116 [15]): slightly activated necrosis
Caspase-3/7 activation, increase compared to control A549 (A549 [16]): 3.4 fold
TUNEL-positive cells HCT-116 (HCT-116 [17]): most massive effect

COc1cc([C@@H]2c3cc4c(cc3[C@@H](O[C@@H]3O[C@@H]5CO[C@@H](C)O[C@H]5[C@H](O)[C@H]3O)[C@H]3COC(=O)[C@H]23)OCO4)cc(OC)c1O [Etoposide, etoposide, reference compound]
IC50 (A549 [3]): 540 ± 210 nM
IC50 (HCT-116 [4]): 390 ± 10 nM
IC50 (MCF-7 [5]): 830 ± 150 nM
IC50 (U-2 OS): 610 ± 40 nM
IC50 (U-87 MG): 11900 ± 1310 nM

c1csc(-c2ccc3[nH]c4ccc(-c5cccs5)cc4c3c2)c1 [Compound 36b, 3,6-Di(2-thienyl)-9H-carbazole]
IC50 (A549 [3]): 600 ± 100 nM
IC50 (HCT-116 [4]): 270 ± 110 nM
IC50 (MCF-7 [5]): 830 ± 210 nM
IC50 (U-2 OS): 710 ± 60 nM
IC50 (U-87 MG): 1400 ± 240 nM
IC50 (HEK293): 320 ± 110 nM
Inhibition of Topo IIα-mediated pBR322 relaxation (Topo IIα [7]; highest tested concentrations): moderately affected
Inhibition of Topo IIβ-mediated pBR322 relaxation (human Topo IIβ [8]; highest tested concentrations): moderately affected
Inhibition of Topo IIα-mediated kDNA decatenation (Topo IIα [9]; [24]): either completely inhibited decatenation only at the highest concentration tested, or partially inhibited the decatenation of higher-order catenates
Stabilisation of Topo IIα/DNA cleavage complex (linear pBR322 plasmid) (Topo IIα [11]): do not stabilise the covalent cleavage complex
Colony-forming ability A549 (A549 [12]): lower inhibitory activity
Decrease in BrdU-positive cells A549 (A549 [18]): approximately 4 fold
Decrease in BrdU-positive cells HCT-116 (HCT-116 [19]): ~3.5 fold
Cells in G0/G1 phase MCF-7 (MCF-7 [20]): 59.85 ± 2.15%
Necrosis activation HCT-116 (HCT-116 [15]): slightly activated necrosis
Caspase-3/7 activation, increase compared to control A549 (A549 [16]): 2.5 fold

c1coc(-c2ccc3[nH]c4ccc(-c5ccco5)cc4c3c2)c1 [Compound 36a, 3,6-Di(2-furyl)-9H-carbazole]
IC50 (A549 [3]): 930 ± 150 nM
IC50 (HCT-116 [4]): 480 ± 60 nM
IC50 (MCF-7 [5]): 1390 ± 290 nM
IC50 (U-2 OS): 990 ± 180 nM
IC50 (U-87 MG): 2190 ± 300 nM
IC50 (HEK293): 1650 ± 130 nM
Isoform selectivity of relaxation inhibition (Topo IIα vs Topo IIβ) (Topo IIα [7]; from relaxation gels with both isoforms): selectively inhibits the relaxation activity of Topo IIα
Inhibition of Topo IIα-mediated pBR322 relaxation (Topo IIα [7]; 20–100 µM): fully inhibited DNA relaxation
Inhibition of Topo IIβ-mediated pBR322 relaxation (human Topo IIβ [8]; 20–100 µM): did not impact Topo IIβ activity
Inhibition of Topo IIα-mediated kDNA decatenation (Topo IIα [9]; 4–100 µM): effective and concentration-dependent inhibition
Inhibition of Topo IIβ-mediated kDNA decatenation (human Topo IIβ [10]; highest concentration tested): partially inhibiting decatenation only at the highest concentration tested
Effect on ETP-induced DNA cleavage (linear plasmid) (Topo IIα [11]; co-treatment with ETP, Topo IIα): reduced the level of linear plasmid
Stabilisation of Topo IIα/DNA cleavage complex (linear pBR322 plasmid) (Topo IIα [11]): do not stabilise the covalent cleavage complex
Colony-forming ability A549 (A549 [12]): reduced the colony number
Colony-forming ability HCT-116 (HCT-116 [13]): reduced the colony number
Cell cycle effect HCT-116 (G0/G1 phase) (HCT-116 [21]): time-dependent increase in the number of cells in the G0/G1 phase
Caspase-3/7 activation, increase compared to control A549 (A549 [16]): 5.7 fold

C[C@@H](CN1CC(=O)NC(=O)C1)N1CC(=O)NC(=O)C1 [ICRF-187, reference compound]
Inhibition of Topo IIα-mediated pBR322 relaxation (Topo IIα [7]; reference at 100 µM): completely inhibited relaxation activity
Inhibition of Topo IIβ-mediated pBR322 relaxation (human Topo IIβ [8]; reference at 100 µM): relatively lower inhibitory effects
Inhibition of Topo IIβ-mediated kDNA decatenation (human Topo IIβ [10]; 100 µM): more significant effect than ETP

N#CC(C#N)=NNc1ccc(OC(F)(F)F)cc1 [FCCP, carbonyl cyanide 4-(trifluoromethoxy)phenylhydrazone]
Increase in JC-1 monomers vs control A549 (A549 [22]): 11 fold
Increase in JC-1 monomers vs control HCT-116 (HCT-116 [23]): 6.3 fold
